Measurements gathered from unrelated publications.
Compare with care: the assays were run in different laboratories.
Target: Serine/threonine-protein kinase Nek1 (NEK1, Homo sapiens, UniProt Q96PY6)
One construct used (Q96PY6 1-1258): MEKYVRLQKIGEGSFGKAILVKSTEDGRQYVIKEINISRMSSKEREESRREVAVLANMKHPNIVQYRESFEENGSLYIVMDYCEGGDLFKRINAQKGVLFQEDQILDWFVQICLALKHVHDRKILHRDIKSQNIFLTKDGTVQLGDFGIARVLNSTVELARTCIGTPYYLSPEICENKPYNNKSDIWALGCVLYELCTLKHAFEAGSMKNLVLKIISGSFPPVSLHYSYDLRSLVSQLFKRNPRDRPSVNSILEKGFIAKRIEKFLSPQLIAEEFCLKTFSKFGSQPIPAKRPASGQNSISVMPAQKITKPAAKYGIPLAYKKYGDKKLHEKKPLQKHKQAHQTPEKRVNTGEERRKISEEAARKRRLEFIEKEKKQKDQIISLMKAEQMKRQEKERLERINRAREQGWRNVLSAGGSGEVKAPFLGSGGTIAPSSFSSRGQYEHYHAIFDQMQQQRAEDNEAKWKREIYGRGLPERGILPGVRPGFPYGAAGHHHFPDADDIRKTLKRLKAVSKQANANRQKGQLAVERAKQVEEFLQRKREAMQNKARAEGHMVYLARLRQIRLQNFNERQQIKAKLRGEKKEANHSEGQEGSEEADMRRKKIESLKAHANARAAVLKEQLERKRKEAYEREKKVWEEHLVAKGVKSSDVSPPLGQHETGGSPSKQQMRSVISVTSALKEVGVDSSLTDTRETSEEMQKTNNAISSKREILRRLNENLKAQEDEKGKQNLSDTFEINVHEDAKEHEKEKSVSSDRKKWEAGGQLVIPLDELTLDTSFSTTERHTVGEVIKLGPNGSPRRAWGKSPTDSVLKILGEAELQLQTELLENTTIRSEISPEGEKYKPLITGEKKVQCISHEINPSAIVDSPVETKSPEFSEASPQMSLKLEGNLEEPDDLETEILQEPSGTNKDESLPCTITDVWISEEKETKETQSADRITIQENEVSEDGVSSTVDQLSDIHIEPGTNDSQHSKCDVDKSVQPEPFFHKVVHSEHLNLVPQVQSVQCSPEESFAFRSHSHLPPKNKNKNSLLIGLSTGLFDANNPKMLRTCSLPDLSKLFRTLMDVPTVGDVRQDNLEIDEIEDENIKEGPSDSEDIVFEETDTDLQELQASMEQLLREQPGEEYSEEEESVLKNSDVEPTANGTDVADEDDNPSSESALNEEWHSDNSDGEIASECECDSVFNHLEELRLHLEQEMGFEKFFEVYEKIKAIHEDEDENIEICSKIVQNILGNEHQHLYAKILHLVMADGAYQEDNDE

| Structure (SMILES) | assay | conditions | endpoint | value |
| --- | --- | --- | --- | --- |
| Cc1cc(O)c(-c2ccc([C@@H](C)CN(C)C)cc2)c2c1[nH]c(=O)c1sccc12 | enzyme activity, inhibitor | 0.1 µM | inhibition | -3.68% |
| CO[C@@H]1[C@H](N(C)C(=O)c2ccccc2)C[C@H]2O[C@]1(C)n1c3ccccc3c3c4c(c5c6ccccc6n2c5c31)C(=O)NC4 | enzyme activity, inhibitor | 1 µM | inhibition | 0% |
| CCCCC(=O)Nc1ccc(-c2ccc3ncn(CCC)c(=O)c3c2)cn1 | binding, competition with immobilised ligand | 0.5 µM | remaining binding | 95% |
| COc1ccc2oc(-c3ccc4nc(N)oc4c3)c/c(=N\c3ccccc3NC(=O)CCN)c2c1 | binding | 1 µM | remaining binding | 108% |
| C1=C/COCc2cc(ccc2OCCN2CCCC2)Nc2nccc(n2)-c2cccc(c2)COC/1 | binding | 0.1 µM | remaining binding | 98% |
| COc1ccc2[nH]c3c4[nH]c5ccc(OC)cc5c4c4c(c3c2c1)C(=O)NC4=O | binding | 1 µM | remaining binding | 100% |
| CC#CC(=O)N1CCC[C@H]1c1nc(-c2ccc(C(=O)Nc3ccccn3)cc2)c2c(N)nccn12 | enzyme activity, inhibitor | 1 µM | inhibition | 8% |
| C[C@H]1CC[C@H](n2c3cnccc3c3cnc(Nc4ccc5c(n4)CCN(C(=O)CO)C5)nc32)CC1 | cell-free assay | 1 µM | remaining signal | 85% |
| C#Cc1cc(-c2cc(Nc3nc(N[C@@H](C)c4ccc(F)cn4)ncc3Cl)n[nH]2)ccc1C=O | enzyme activity, inhibitor | 0.2 µM | inhibition | 70.2% |
